Results reported in ChEMBL document CHEMBL2380239, “Novel ROS-activated agents utilize a tethered amine to selectively target acute myeloid leukemia” (Bioorg Med Chem Lett, 2013).

Legend:
HeLa = assay: Cytotoxicity against human HeLa cells after 48 hrs by MTT assay; format: functional, cell-based
[1] = Therapeutic index, ratio of IC50 for human CD34-positive blood stem/progenitor cells to IC50 for human MA9.3 cells; conditions: CD34-positive blood stem/progenitor cells versus MA9.3 cells, read-out: Ratio IC50
Outline: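 Cytotoxicity was measured in parallel on non-cancerous human CD34+ blood stem/progenitor cells (UCB) and on the MA9.3 AML line, which was made by introducing the MLL-AF9 oncogene into human CD34+ cells. The index is IC50 in CD34+ cells divided by IC50 in MA9.3, reported as mean ± error.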

[2] = Cytotoxicity against human MA9.3 cells after 48 hrs by MTT assay; format: functional, cell-based
Outline: (§1)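 Non-transformed human CD34+ blood stem/progenitor cells from umbilical cord blood were run alongside MA9.3, an AML line made by introducing the MLL-AF9 oncogene into human CD34+ cells. IC50 was determined on each cell type. Therapeutic index is the ratio between the MA9.3 and CD34+ IC50 values.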

[3] = Cytotoxicity against human CD34-positive blood stem/progenitor cells after 48 hrs by MTT assay; format: cell-based; outline: as §1
MDA-MB-468 = assay: Growth inhibition of human MDA-MB-468 cells after 48 hrs by sulforhodamine B assay; format: functional; conditions: MDA-MB-468, 48 h
Outline: (§2)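 Run in the National Cancer Institute 60-cell-line panel screen. Viability was read by sulforhodamine B staining of total protein content, so it reflects cell number rather than metabolic activity. Values are reported as GI50.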

T47D = assay: Growth inhibition of human T47D cells after 48 hrs by sulforhodamine B assay; format: functional
Outline: (§3)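 Run within the National Cancer Institute 60-cell-line panel. Viability was read by sulforhodamine B staining of total cellular protein, as a measure of cell number rather than metabolic activity. GI50 values were taken from the panel data.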

Hs-578T = assay: Growth inhibition of human Hs578T cells after 48 hrs by sulforhodamine B assay; format: functional; outline: as §2
BT-549 = assay: Growth inhibition of human BT549 cells after 48 hrs by sulforhodamine B assay; format: functional; conditions: BT-549, 48 h; outline: as §2
MDA-MB-231 = assay: Growth inhibition of human MDA-MB-231 cells after 48 hrs by sulforhodamine B assay; format: functional; conditions: MDA-MB-231, 48 h; outline: as §2
MCF7 = assay: Growth inhibition of human MCF7 cells after 48 hrs by sulforhodamine B assay; format: functional; conditions: MCF7, 48 h; outline: as §2
DU-145 = assay: Growth inhibition of human DU145 cells after 48 hrs by sulforhodamine B assay; format: functional; conditions: DU-145, 48 h; outline: as §2
PC-3 = assay: Growth inhibition of human PC3 cells after 48 hrs by sulforhodamine B assay; format: functional; conditions: PC-3, 48 h; outline: as §2
UO-31 = assay: Growth inhibition of human UO31 cells after 48 hrs by sulforhodamine B assay; format: functional; conditions: UO-31, 48 h; outline: as §3
TK-10 = assay: Growth inhibition of human TK10 cells after 48 hrs by sulforhodamine B assay; format: functional; conditions: TK-10, 48 h; outline: as §3
SN12C = assay: Growth inhibition of human SN12C cells after 48 hrs by sulforhodamine B assay; format: functional; outline: as §3
RXF 393 = assay: Growth inhibition of human RXF393 cells after 48 hrs by sulforhodamine B assay; format: functional; conditions: RXF 393, 48 h; outline: as §2
CAKI-1 = assay: Growth inhibition of human CAKI-1 cells after 48 hrs by sulforhodamine B assay; format: functional; conditions: CAKI-1, 48 h; outline: as §2
A498 = assay: Growth inhibition of human A498 cells after 48 hrs by sulforhodamine B assay; format: functional; conditions: A498, 48 h; outline: as §2
ACHN = assay: Growth inhibition of human ACHN cells after 48 hrs by sulforhodamine B assay; format: functional; outline: as §2
SK-OV-3 = assay: Growth inhibition of human SKOV3 cells after 48 hrs by sulforhodamine B assay; format: functional; conditions: SK-OV-3, 48 h; outline: as §2
786-0 = assay: Growth inhibition of human 786-0 cells after 48 hrs by sulforhodamine B assay; format: functional; conditions: 786-0, 48 h; outline: as §2
OVCAR-8 = assay: Growth inhibition of human OVCAR8 cells after 48 hrs by sulforhodamine B assay; format: functional; conditions: OVCAR-8, 48 h; outline: as §2
[4] = Growth inhibition of human NCI-ADR-RES cells after 48 hrs by sulforhodamine B assay; format: functional; outline: as §2
OVCAR-4 = assay: Growth inhibition of human OVCAR4 cells after 48 hrs by sulforhodamine B assay; format: functional; conditions: OVCAR-4, 48 h; outline: as §2
OVCAR-5 = assay: Growth inhibition of human OVCAR5 cells after 48 hrs by sulforhodamine B assay; format: functional; conditions: OVCAR-5, 48 h; outline: as §2
IGROV-1 = assay: Growth inhibition of human IGROV1 cells after 48 hrs by sulforhodamine B assay; format: functional; conditions: IGROV-1, 48 h; outline: as §2
OVCAR-3 = assay: Growth inhibition of human OVCAR3 cells after 48 hrs by sulforhodamine B assay; format: functional; conditions: OVCAR-3, 48 h; outline: as §2
UACC-257 = assay: Growth inhibition of human UACC257 cells after 48 hrs by sulforhodamine B assay; format: functional; conditions: UACC-257, 48 h; outline: as §3
UACC-62 = assay: Growth inhibition of human UACC62 cells after 48 hrs by sulforhodamine B assay; format: functional; conditions: UACC-62, 48 h; outline: as §3
SK-MEL-28 = assay: Growth inhibition of human SK-MEL-28 cells after 48 hrs by sulforhodamine B assay; format: functional; conditions: SK-MEL-28, 48 h; outline: as §2
SK-MEL-5 = assay: Growth inhibition of human SK-MEL-5 cells after 48 hrs by sulforhodamine B assay; format: functional; conditions: SK-MEL-5, 48 h; outline: as §2
MDA-MB-435 = assay: Growth inhibition of human MDA-MB-435 cells after 48 hrs by sulforhodamine B assay; format: functional; conditions: MDA-MB-435, 48 h; outline: as §2
SK-MEL-2 = assay: Growth inhibition of human SK-MEL-2 cells after 48 hrs by sulforhodamine B assay; format: functional; conditions: SK-MEL-2, 48 h; outline: as §2
M14 = assay: Growth inhibition of human M14 cells after 48 hrs by sulforhodamine B assay; format: functional; conditions: M14, 48 h; outline: as §2
U-251 = assay: Growth inhibition of human U251 cells after 48 hrs by sulforhodamine B assay; format: functional; conditions: U-251, 48 h; outline: as §3
LOX IMVI = assay: Growth inhibition of human LOXIMVI cells after 48 hrs by sulforhodamine B assay; format: functional; outline: as §2
SNB-19 = assay: Growth inhibition of human SNB19 cells after 48 hrs by sulforhodamine B assay; format: functional; conditions: SNB-19, 48 h; outline: as §3
SNB-75 = assay: Growth inhibition of human SNB75 cells after 48 hrs by sulforhodamine B assay; format: functional; conditions: SNB-75, 48 h; outline: as §3
SF-539 = assay: Growth inhibition of human SF539 cells after 48 hrs by sulforhodamine B assay; format: functional; conditions: SF-539, 48 h; outline: as §2
SW-620 = assay: Growth inhibition of human SW620 cells after 48 hrs by sulforhodamine B assay; format: functional; conditions: SW-620, 48 h; outline: as §3
SF-268 = assay: Growth inhibition of human SF268 cells after 48 hrs by sulforhodamine B assay; format: functional; conditions: SF-268, 48 h; outline: as §2
HT-29 = assay: Growth inhibition of human HT-29 cells after 48 hrs by sulforhodamine B assay; format: functional; conditions: HT-29, 48 h; outline: as §2
KM12 = assay: Growth inhibition of human KM12 cells after 48 hrs by sulforhodamine B assay; format: functional; conditions: KM12, 48 h; outline: as §2
HCT-15 = assay: Growth inhibition of human HCT15 cells after 48 hrs by sulforhodamine B assay; format: functional; conditions: HCT-15, 48 h; outline: as §2
HCT-116 = assay: Growth inhibition of human HCT116 cells after 48 hrs by sulforhodamine B assay; format: functional; conditions: HCT-116, 48 h; outline: as §2
COLO 205 = assay: Growth inhibition of human COLO205 cells after 48 hrs by sulforhodamine B assay; format: functional; conditions: COLO 205, 48 h; outline: as §2
[5] = Growth inhibition of human HCC2998 cells after 48 hrs by sulforhodamine B assay; format: functional; conditions: HCC 2998, 48 h; outline: as §2
NCI-H522 = assay: Growth inhibition of human NCI-H522 cells after 48 hrs by sulforhodamine B assay; format: functional; conditions: NCI-H522, 48 h; outline: as §2
NCI-H322M = assay: Growth inhibition of human NCI-H322M cells after 48 hrs by sulforhodamine B assay; format: functional; outline: as §2
NCI-H23 = assay: Growth inhibition of human NCI-H23 cells after 48 hrs by sulforhodamine B assay; format: functional; conditions: NCI-H23, 48 h; outline: as §2
HOP-92 = assay: Growth inhibition of human HOP92 cells after 48 hrs by sulforhodamine B assay; format: functional; conditions: HOP-92, 48 h; outline: as §2
NCI-H226 = assay: Growth inhibition of human NCI-H226 cells after 48 hrs by sulforhodamine B assay; format: functional; conditions: NCI-H226, 48 h; outline: as §2
HOP-62 = assay: Growth inhibition of human HOP62 cells after 48 hrs by sulforhodamine B assay; format: functional; conditions: HOP-62, 48 h; outline: as §2
HL-60(TB) = assay: Growth inhibition of human HL-60(TB) cells after 48 hrs by sulforhodamine B assay; format: functional; conditions: HL-60, 48 h
Outline: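 Tested through the National Cancer Institute's NCI-60 cell line panel screen. Viability was read by sulforhodamine B staining, which measures total cellular protein and so reflects cell number rather than metabolic activity. The value is reported as GI50.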

A549 = assay: Growth inhibition of human A549/ATCC cells after 48 hrs by sulforhodamine B assay; format: functional; conditions: A549, 48 h; outline: as §2
RPMI-8226 = assay: Growth inhibition of human RPMI8226 cells after 48 hrs by sulforhodamine B assay; format: functional; conditions: RPMI-8226, 48 h; outline: as §2
SR = assay: Growth inhibition of human SR cells after 48 hrs by sulforhodamine B assay; format: functional; outline: as §3
MOLT-4 = assay: Growth inhibition of human MOLT4 cells after 48 hrs by sulforhodamine B assay; format: functional; conditions: MOLT-4, 48 h; outline: as §2
CCRF-CEM = assay: Growth inhibition of human CCRF-CEM cells after 48 hrs by sulforhodamine B assay; format: functional; outline: as §2

Compound: CCN(CCCOc1ccc(O)cc1)c1ccccc1
- IC50 (HeLa): 14 µM

Compound: CN(CCCOc1ccc(O)cc1)c1ccccc1
- selectivity ratio [1]: 7.7
- IC50 [2]: 0.7 µM
- IC50 [3]: 5.4 µM
- GI50 (MDA-MB-468): 3.3 µM
- GI50 (T47D): 4.6 µM
- GI50 (Hs-578T): 3.1 µM
- GI50 (BT-549): 1.7 µM
- GI50 (MDA-MB-231): 6.9 µM
- GI50 (MCF7): 2.6 µM
- GI50 (DU-145): 2.8 µM
- GI50 (PC-3): 2.1 µM
- GI50 (UO-31): 0.4 µM
- GI50 (TK-10): 8.3 µM
- GI50 (SN12C): 3.1 µM
- GI50 (RXF 393): 2.1 µM
- GI50 (CAKI-1): 0.3 µM
- GI50 (A498): 2.6 µM
- GI50 (ACHN): 0.3 µM
- GI50 (SK-OV-3): 11.5 µM
- GI50 (786-0): 1.9 µM
- GI50 (OVCAR-8): 1.5 µM
- GI50 [4]: 1.5 µM
- GI50 (OVCAR-4): 11.7 µM
- GI50 (OVCAR-5): 7.8 µM
- GI50 (IGROV-1): 4.1 µM
- GI50 (OVCAR-3): 4 µM
- GI50 (UACC-257): 8.1 µM
- GI50 (UACC-62): 2.1 µM
- GI50 (SK-MEL-28): 12.3 µM
- GI50 (SK-MEL-5): 2.1 µM
- GI50 (MDA-MB-435): 6.6 µM
- GI50 (SK-MEL-2): 10.5 µM
- GI50 (M14): 1.7 µM
- GI50 (U-251): 1.7 µM
- GI50 (LOX IMVI): 2.8 µM
- GI50 (SNB-19): 7.9 µM
- GI50 (SNB-75): 3 µM
- GI50 (SF-539): 0.6 µM
- GI50 (SW-620): 1.3 µM
- GI50 (SF-268): 2.2 µM
- GI50 (HT-29): 5.6 µM
- GI50 (KM12): 4.3 µM
- GI50 (HCT-15): 3.5 µM
- GI50 (HCT-116): 3.5 µM
- GI50 (COLO 205): 13.8 µM
- GI50 [5]: 11.2 µM
- GI50 (NCI-H522): 2.8 µM
- GI50 (NCI-H322M): 12.6 µM
- GI50 (NCI-H23): 3 µM
- GI50 (HOP-92): 0.5 µM
- GI50 (NCI-H226): 10.5 µM
- GI50 (HOP-62): 10.5 µM
- GI50 (HL-60(TB)): 0.9 µM
- GI50 (A549): 2.2 µM
- GI50 (RPMI-8226): 1.2 µM
- GI50 (SR): 2.5 µM
- GI50 (MOLT-4): 2 µM
- GI50 (CCRF-CEM): 0.3 µM
- IC50 (HeLa): 9 µM
